Data set [1] is described as follows: Binding affinity to ADAM10 A10-mutant RNA QGRS (unknown origin) by surface plasmon resonance method. On the technique in general: Surface plasmon resonance follows binding to a sensor surface in real time, without labels.
The test system of data set [2] is HeLa. As to the kind of experiment: Binding affinity to ADAM10 5'-UTR mutant RNA QGRS (unknown origin) transfected in human HeLa cells assessed as increase in ADAM10 translation efficiency at 2.5 uM after 24 hrs by Renilla/firefly dual luciferase reporter assay. It is filed as cell-based. Summed up:
(§1)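 HeLa cells transfected with 0.8 μg 5′UTR-Wt or 5′UTR-Mut dual-luciferase plasmid. After 12 h, incubated 24 h with 0, 0.5, 1 or 2.5 μM compound. Renilla luciferase normalized to firefly and expressed relative to the ligand-free control; mean ± SD of three independent experiments, each in triplicate.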
On the technique in general: In a reporter assay the amount or activity of a reporter protein is the signal.

In data set [3] the test system is HeLa. Description: Binding affinity to ADAM10 A10-mutant RNA QGRS (unknown origin) transfected in human HeLa cells assessed as increase in ADAM10 translation efficiency at 0.5 to 2.5 uM after 24 hrs by Renilla/firefly dual luciferase reporter assay. The format is cell-based. The method, boiled down:
(§2)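 HeLa cells transfected with 0.8 μg A10-Wt, A10-Mut or A10-Del plasmid (G-quadruplex motif upstream of Renilla in psiCHECK-2). Screening: 24 h at a single 2 μM concentration. Follow-up: plasmid for 12 h, then 0, 0.5, 1 or 2.5 μM for 24 h. Renilla normalized to firefly, relative to untreated control; mean ± SD of three independent measurements.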

The subject of data set [4] is HeLa. As to the kind of experiment: Binding affinity to ADAM10 5'-UTR RNA QGRS (unknown origin) transfected in human HeLa cells assessed as increase in luciferase mRNA expression at 0.5 to 2.5 uM after 24 hrs by RT-PCR method. The format is cell-based.
Data set [5] relates to HeLa. As to the kind of experiment: Binding affinity to ADAM10 5'-UTR RNA QGRS (unknown origin) transfected in human HeLa cells assessed as increase in ADAM10 translation efficiency at 2.5 uM after 24 hrs by Renilla/firefly dual luciferase reporter assay. It is filed as cell-based. Summed up:
as §1

A short description of data set [6]: Binding affinity to 5'-end biotinylated ADAM10 A10-RNA QGRS (unknown origin) by surface plasmon resonance assay method. Summed up: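 SPR with 5′-biotinylated A10-RNA-Wt or A10-RNA-Mut immobilized on a neutravidin chip in running buffer (50 mM Tris-HCl pH 7.5, 100 mM KCl). Ligand serial dilutions in running buffer injected at 20 μL/min for association, then dissociation. Chip regenerated with 50 mM NaOH between runs.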

Data set [7] in a line: Toxicity against human HeLa cells assessed as reduction in cell viability after 24 hrs by MTT assay. It is filed as cell-based. On the technique in general: Tetrazolium assays rely on reduction of a dye to a coloured formazan, in cell work by metabolically active cells.
Data set [8] has as its system HeLa. As to the kind of experiment: Binding affinity to ADAM10 A10-RNA QGRS (unknown origin) transfected in human HeLa cells assessed as increase in ADAM10 translation efficiency at 2 uM after 24 hrs by Renilla/firefly dual luciferase reporter assay. It is filed as cell-based. Summed up:
as §2

In data set [9] the test system is HEK293. As to the kind of experiment: Effect on APP protein expression in APP expressing HEK cells at 0.5 to 1.5 uM after 48 hrs by Western blotting method. The format is functional, cell-based. To be noted: Homo sapiens. The method, boiled down:
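HEK-APP cells (DMEM, 10% FBS, 2 mM glutamine, 0.2 mg/mL G418) treated with 0, 0.5, 0.75, 1 or 1.5 μM compound for 48 h. Lysates in Tris/NaCl/EDTA/1% Triton buffer immunoblotted for ADAM10, APP and β-actin; conditioned medium blotted for sAPPα. Signal by densitometry, normalized to β-actin, relative to blank control; mean ± SD, three independent experiments.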

Data set [10] has as its system HeLa. As to the kind of experiment: Binding affinity to VEGF RNA QGRS (unknown origin) transfected in human HeLa cells assessed as increase in ADAM10 translation efficiency at 2.5 uM after 24 hrs by Renilla/firefly dual luciferase reporter assay. The format is cell-based. Summed up:
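HeLa cells carrying luciferase reporter plasmids with the N-Ras, Bcl-2 or VEGF 5′-UTR quadruplex (or its mutant) treated with compound up to 2.5 μM for 24 h. Renilla/firefly luciferase activity then measured.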

Data set [11] is described as follows: Binding affinity to ADAM10 A10-RNA QGRS (unknown origin) assessed as increase in RNA-ligand complexes at 0.5 to 10 fold excess compound level by native gel electrophoresis method. Summed up: (§3)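 A10-RNA-Wt labeled with Cy3/Cy5 folded in 100 mM KCl, 10 mM Tris-HCl, 0.1 mM EDTA (pH 7.5): 95 °C for 5 min, then cooled to room temperature over 90 min. RNA (2 μM) incubated 5 min at room temperature in the dark with 0, 0.5, 1, 5 or 10-fold excess compound. Run on native 16% polyacrylamide gel at 4 °C.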

Data set [12] is described as follows: Binding affinity to ADAM10 A10-RNA QGRS (unknown origin) assessed as reduction in RNA G-quadruplex bands at 0.5 to 10 fold excess compound level by native gel electrophoresis method. The method, boiled down:
as §3

Data set [13] can be described thus: Drug accumulation in cytoplasm of APP expressing HEK cells at 2 uM after 2 hrs by confocal microscopy. The format is ADME, cell-based. To be noted: human, hek293, 2 h.
The nature of data set [14]: Effect on secondary structure of ADAM10 A10-RNA QGRS (unknown origin) by CD spectroscopy.

Molecules are shown by their SMILES. Activity calls are given as the source filed them. No cut-off for these calls is given here.

For orientation: Kd means a measure of binding affinity in units of concentration. A lower Kd goes with higher affinity. By IC50 is commonly meant the concentration that inhibits the measured activity by half. Take `CCn1c2ccccc2c2cc(/C=C/c3cc(N4CCN(C)CC4)c4ccccc4[n+]3C)ccc21.[I-]`: the Kd was 700000 µM in data set [1] and 6.1 µM in [6]. In addition, the result in data set [2], in data set [3], in data set [4], in [9], in [10] and in data set [14] was inactive. Further, the Activity in [5] worked out at 44.8%; in data set [8], 138%. Also, the IC50 at 24 h in data set [7] was determined as 20.9 µM. Further, the outcome in data set [11] and in [12] was Active. Besides, the Drug uptake result in data set [13] is “Active”.

Values taken from ChEMBL document CHEMBL3425405, “Discovery of Small Molecules for Up-Regulating the Translation of Antiamyloidogenic Secretase, a Disintegrin and Metalloproteinase 10 (ADAM10), by Binding to the G-Quadruplex-Forming Sequence in the 5' Untranslated Region (UTR) of Its mRNA” (J Med Chem, 2015).
